This note sets out measurements from ChEMBL document CHEMBL1148192, “Nagelamides A-H, new dimeric bromopyrrole alkaloids from marine sponge Agelas species” (J Nat Prod, 2004).

Usually MIC stands for the lowest concentration found to suppress growth. One may read the IC50 as the concentration that gives 50% inhibition.

The subject of test [1] is Escherichia coli. Briefly: Antimicrobial activity against Escherichia coli. Type of test: functional. In outline:
(§1)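 Microbroth dilution method in BHI medium.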

The subject of test [2] is Bacillus subtilis. Kind of test: Antimicrobial activity against Bacillus subtilis. Type of test: functional. In outline:
as §1

Test [3] is described as follows: Inhibition of protein phosphatase 2A in african green monkey COS7 cells. Type of test: cell-based, Chlorocebus aethiops. The settings on record: cos-7. A digest of the protocol:
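PP2A activity was measured in COS-7 cell extract. Cells were lysed at 4 °C in hypotonic Tris-HCl pH 7.5 buffer with DTT, EGTA and protease inhibitors, then centrifuged at 20000g. Extract at 5 μg/mL protein was preincubated with compound for 10 min at 30 °C. Activity was taken as the okadaic acid (1 nM)-sensitive portion, run in triplicate and reported as the mean.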

Test [4] relates to Micrococcus luteus. Briefly: Antimicrobial activity against Micrococcus luteus. The class given is functional. In outline:
as §1

Values after ≈ are worked out from the molar mass of the structure shown. Where only a bound is given, the exact number is not on record here.

As for `Nc1nc([C@@H]2c3[nH]c(N)nc3C[C@H](CNC(=O)c3cc(Br)c[nH]3)[C@H]2CNC(=O)c2cc(Br)c[nH]2)c[nH]1.O=C(O)C(F)(F)F.O=C(O)C(F)(F)F` [AGELIFERIN], the MIC in test [1] amounted to 33.3 µg/mL; in test [2], 8.33 µg/mL; in test [4] it was 4.17 µg/mL. The IC50 in test [3] was > 50 µM.

In the case of `Nc1nc([C@@H]2c3[nH]c(N)nc3C[C@H](CNC(=O)c3cc(Br)c[nH]3)[C@H]2CNC(=O)c2cc(Br)c(Br)[nH]2)c[nH]1` [BROMOAGELIFERIN], the MIC in test [1] came to 16.7 µg/mL (≈ 23.9 µM); in test [2], 2.08 µg/mL (≈ 2.97 µM); in test [4], 2.08 µg/mL (≈ 2.97 µM). Moreover, the IC50 in test [3] was > 50 µM.

Take `Nc1nc([C@H](CCNC(=O)c2cc(Br)c(Br)[nH]2)c2[nH]c(N)nc2/C=C/CNC(=O)c2cc(Br)c(Br)[nH]2)c[nH]1` [NAGELAMIDE A]: the MIC in test [1] came out at 33.3 µg/mL (≈ 42.8 µM); in test [2], 16.7 µg/mL (≈ 21.5 µM); in test [4] it was 2.08 µg/mL (≈ 2.67 µM). Further, half-maximal inhibition in test [3] (IC50) was put at 48 µM.

Turning to `Nc1nc([C@@H](c2[nH]c(N)nc2/C=C/CNC(=O)c2cc(Br)c(Br)[nH]2)[C@H](O)CNC(=O)c2cc(Br)c(Br)[nH]2)c[nH]1` [NAGELAMIDE B], the MIC in test [1] is 33.3 µg/mL (≈ 41.9 µM); in test [2], 33.3 µg/mL (≈ 41.9 µM); in test [4], 4.17 µg/mL (≈ 5.25 µM). In test [3], the IC50 was > 50 µM.

`Nc1nc(/C(=C/CNC(=O)c2cc(Br)c(Br)[nH]2)c2[nH]c(N)nc2/C=C/CNC(=O)c2cc(Br)c(Br)[nH]2)c[nH]1` [NAGELAMIDE C]: the MIC in test [1] was 33.3 µg/mL (≈ 42.9 µM); in test [2], 33.3 µg/mL (≈ 42.9 µM); in test [4] it was 4.17 µg/mL (≈ 5.37 µM). Besides, the IC50 in test [3] was > 50 µM.

With `Nc1nc([C@H](CCNC(=O)c2cc(Br)c(Br)[nH]2)c2[nH]c(N)nc2CCCNC(=O)c2cc(Br)c(Br)[nH]2)c[nH]1` [NAGELAMIDE D], the MIC in test [1] is 33.3 µg/mL (≈ 42.7 µM); in test [2] it was 33.3 µg/mL (≈ 42.7 µM); in test [4], 4.17 µg/mL (≈ 5.35 µM).

On to `Nc1nc([C@H]2c3[nH]c(N)nc3C[C@H](CNC(=O)c3cc(Br)c[nH]3)[C@H]2CNC(=O)c2cc(Br)c[nH]2)c[nH]1` [NAGELAMIDE E], for which the MIC in test [1] came to 33.3 µg/mL (≈ 53.7 µM); in test [2], 16.7 µg/mL (≈ 26.9 µM); in test [4], 4.17 µg/mL (≈ 6.72 µM).

In the case of `Nc1nc([C@H]2c3[nH]c(N)nc3C[C@H](CNC(=O)c3cc(Br)c[nH]3)[C@H]2CNC(=O)c2cc(Br)c(Br)[nH]2)c[nH]1` [NAGELAMIDE F], the MIC in test [1] was 33.3 µg/mL (≈ 47.6 µM); in test [2], 16.7 µg/mL (≈ 23.9 µM); in test [4], 4.17 µg/mL (≈ 5.96 µM).

On to `Nc1nc([C@H]2c3[nH]c(N)nc3C[C@H](CNC(=O)c3cc(Br)c(Br)[nH]3)[C@H]2CNC(=O)c2cc(Br)c(Br)[nH]2)c[nH]1` [NAGELAMIDE G], for which the MIC in test [1] worked out at 33.3 µg/mL (≈ 42.8 µM); in test [2] it was 16.7 µg/mL (≈ 21.5 µM); in test [4] it was 2.08 µg/mL (≈ 2.67 µM). In test [3], this molecule came in with an IC50 of 13 µM.

For `NC1=N/C(=N\CCS(=O)(=O)O)C(/C=C/CNC(=O)c2cc(Br)c(Br)[nH]2)(c2[nH]c(N)nc2/C=C/CNC(=O)c2cc(Br)c(Br)[nH]2)N1` (stereo unspecified) [NAGELAMIDE H], the MIC in test [1] is > 33.3 µg/mL; in test [2] it was 33.3 µg/mL (≈ 37 µM); in test [4], 16.7 µg/mL (≈ 18.6 µM). The IC50 in test [3] is 46 µM.

As to `Cl.Cl.Nc1ncc([C@H]2[C@H](CNC(=O)c3cc(Br)c[nH]3)[C@@H](CNC(=O)c3cc(Br)c[nH]3)[C@@H]2c2cnc(N)[nH]2)[nH]1` [SCEPTRIN HYDROCHLORIDE], the MIC stood at 33.3 µg/mL in test [1], 8.33 µg/mL in test [2] and 4.07 µg/mL in test [4]. In test [3], this molecule came in with an IC50 of 50 µM.
